Data reported in ChEMBL document CHEMBL3526146, “In vitro and in vivo metabolism and pharmacokinetics of BMS-562086, a potent and orally bioavailable corticotropin-releasing factor-1 receptor antagonist” (Drug Metab Dispos, 2012).

Columns and labels:
[1] = Detection of compound level in cynomolgus monkey liver microsomes treated with 100 uM of BMS-562086 after 1 hr by LC-MS/MS analysis
[2] = Drug metabolism in human cryopreserved hepatocytes assessed as DPH-123554 metabolite level at 25 uM after 3 hrs by LC-MS/MS analysis; assay type: ADME, cell-based, Hepatocyte
Procedure, shortened: (§1)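 Hepatocytes checked for viability by trypan blue exclusion, then diluted in Krebs-Henseleit buffer to 1.0 × 10^6 cells/ml. Incubated in duplicate with 25 µM compound at 37°C for 3 h on an orbital shaker (80 rpm) under 95/5 O2/CO2. Negative control had no cells. Stopped with ice-cold acetonitrile, sonicated, centrifuged; supernatant analysed by LC/MS/MS.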

[3] = Drug metabolism in cynomolgus monkey cryopreserved hepatocytes assessed as DPH-123554 metabolite level at 25 uM after 3 hrs by LC-MS/MS analysis; assay type: ADME, cell-based, Macaca fascicularis, Hepatocyte
Procedure, shortened: (§2)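 Mouse, rat, dog, monkey and human hepatocytes (trypan blue viability checked) at 1.0×10^6 cells/ml in Krebs-Henseleit buffer were incubated with 25 µM compound, in duplicate. Conditions were 37°C, 95/5 O2/CO2, orbital shaking, 3 h. 7-Ethoxycoumarin and 7-hydroxycoumarin (100 µM) served as positive controls, with a cell-free negative control. Reactions were quenched with ice-cold acetonitrile, then sonicated and centrifuged; supernatants were analysed by LC/MS/MS.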

[4] = Drug metabolism in rat hepatocytes assessed as BMS-572273 metabolite level at 25 uM after 3 hrs by LC-MS/MS analysis; assay type: ADME, cell-based, Hepatocyte
Procedure, shortened: as §1

[5] = Drug metabolism in mouse liver microsomes assessed as BMS-572273 metabolite level at 100 uM after 1 hr in presence of NADPH; assay type: ADME
Procedure, shortened: (§3)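 Liver microsomes (1 mg/ml protein) in 100 mM phosphate buffer with 100 µM test compound. Reaction started by adding NADPH (1 mM), then run at 37°C for 1 h in a shaking water bath, in duplicate. Controls lacked microsomal protein or NADPH; 7-ethoxycoumarin (100 µM) was the positive control. Metabolites identified by LC/MS/MS.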

[6] = Drug metabolism in beagle dog hepatocytes assessed as DPH-124921 metabolite level at 25 uM after 3 hrs by LC-MS/MS analysis; assay type: ADME, cell-based, Canis lupus familiaris, Hepatocyte
Procedure, shortened: as §2

[7] = Drug metabolism in rat hepatocytes assessed as DPH-123554 metabolite level at 25 uM after 3 hrs by LC-MS/MS analysis; assay type: ADME, cell-based, Hepatocyte
Procedure, shortened: as §1

[8] = Detection of compound level in cynomolgus monkey cryopreserved hepatocytes treated with 25 uM of BMS-562086 after 3 hrs by LC-MS/MS analysis; assay type: ADME, cell-based, Macaca fascicularis, Hepatocyte
Procedure, shortened: as §2

Liver microsome [9] = test: Drug metabolism in rat liver microsomes assessed as BMS-572273 metabolite level at 100 uM after 1 hr in presence of NADPH; assay type: ADME
Procedure, shortened: as §3

[10] = Drug metabolism in beagle dog hepatocytes assessed as DPH-123554 metabolite level at 25 uM after 3 hrs by LC-MS/MS analysis; assay type: ADME, cell-based, Canis lupus familiaris, Hepatocyte
Procedure, shortened: as §2

[11] = Drug metabolism in rat hepatocytes assessed as DPH-124921 metabolite level at 25 uM after 3 hrs by LC-MS/MS analysis; assay type: ADME, cell-based, Hepatocyte
Procedure, shortened: as §1

[12] = Drug metabolism in cynomolgus monkey cryopreserved hepatocytes assessed as BMS-572273 metabolite level at 25 uM after 3 hrs by LC-MS/MS analysis; assay type: ADME, cell-based, Macaca fascicularis, Hepatocyte
Procedure, shortened: as §2

[13] = Drug metabolism in cynomolgus monkey liver microsomes assessed as BMS-572273 metabolite level at 100 uM after 1 hr in presence of NADPH; assay type: ADME, Macaca fascicularis
Procedure, shortened: (§4)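 Mouse, rat, dog, monkey and human liver microsomes (1 mg/ml protein) were incubated with 100 µM compound in 100 mM phosphate buffer. Reactions were started with 1 mM NADPH and run 1 h at 37°C in duplicate. Controls lacked protein or NADPH, plus a 7-ethoxycoumarin (100 µM) positive control. Metabolites were identified by LC/MS/MS.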

Liver microsome [14] = test: Drug metabolism in dog liver microsomes assessed as BMS-572273 metabolite level at 100 uM after 1 hr in presence of NADPH; assay type: ADME, Canis lupus familiaris
Procedure, shortened: as §4

Liver microsome [15] = test: Drug metabolism in human liver microsomes at 100 uM after 1 hr in presence of NADPH; assay type: ADME
Procedure, shortened: as §3

[16] = Drug metabolism in mouse liver microsomes assessed as DPH-124921 metabolite level at 100 uM after 1 hr in presence of NADPH; assay type: ADME
Procedure, shortened: as §3

Liver microsome [17] = test: Drug metabolism in rat liver microsomes assessed as DPH-123554 metabolite level at 100 uM after 1 hr in presence of NADPH; assay type: ADME
Procedure, shortened: as §3

[18] = Drug metabolism in cynomolgus monkey liver microsomes assessed as DPH-124921 metabolite level at 100 uM after 1 hr in presence of NADPH; assay type: ADME, Macaca fascicularis
Procedure, shortened: as §4

Liver microsome [19] = test: Drug metabolism in human liver microsomes assessed as DPH-124921 metabolite level at 100 uM after 1 hr in presence of NADPH; assay type: ADME
Procedure, shortened: as §3

[20] = Drug metabolism in cynomolgus monkey liver microsomes assessed as DPH-123554 metabolite level at 100 uM after 1 hr in presence of NADPH; assay type: ADME, Macaca fascicularis
Procedure, shortened: as §4

[21] = Drug metabolism in rat hepatocytes at 25 uM after 3 hrs by LC-MS/MS analysis; assay type: ADME, cell-based, Hepatocyte
Procedure, shortened: as §1

[22] = Drug metabolism in mouse hepatocytes at 25 uM after 3 hrs by LC-MS/MS analysis; assay type: ADME, cell-based, Hepatocyte
Procedure, shortened: as §1

Liver microsome [23] = test: Drug metabolism in dog liver microsomes assessed as DPH-124921 metabolite level at 100 uM after 1 hr in presence of NADPH; assay type: ADME, Canis lupus familiaris
Procedure, shortened: as §4

[24] = Drug metabolism in human cryopreserved hepatocytes assessed as DPH-124921 metabolite level at 25 uM after 3 hrs by LC-MS/MS analysis; assay type: ADME, cell-based, Hepatocyte
Procedure, shortened: as §1

[25] = Drug metabolism in human cryopreserved hepatocytes at 25 uM after 3 hrs by LC-MS/MS analysis; assay type: ADME, cell-based, Hepatocyte
Procedure, shortened: as §1

Liver microsome [26] = test: Drug metabolism in human liver microsomes assessed as DPH-123554 metabolite level at 100 uM after 1 hr in presence of NADPH; assay type: ADME
Procedure, shortened: as §3

Liver microsome [27] = test: Detection of compound level in rat liver microsomes treated with 100 uM of BMS-562086 after 1 hr by LC-MS/MS analysis
[28] = Drug metabolism in mouse liver microsomes at 100 uM after 1 hr in presence of NADPH; assay type: ADME
Procedure, shortened: as §3

[29] = Drug metabolism in beagle dog hepatocytes assessed as BMS-572273 metabolite level at 25 uM after 3 hrs by LC-MS/MS analysis; assay type: ADME, cell-based, Canis lupus familiaris, Hepatocyte
Procedure, shortened: as §2

[30] = Drug metabolism in cynomolgus monkey liver microsomes at 100 uM after 1 hr in presence of NADPH; assay type: ADME, Macaca fascicularis
Procedure, shortened: as §4

Liver microsome [31] = test: Detection of compound level in beagle dog liver microsomes treated with 100 uM of BMS-562086 after 1 hr by LC-MS/MS analysis
Liver microsome [32] = test: Drug metabolism in beagle dog liver microsomes assessed as DPH-123554 metabolite level at 100 uM after 1 hr in presence of NADPH; assay type: ADME, Canis lupus familiaris
Procedure, shortened: as §4

[33] = Detection of compound level in beagle dog hepatocytes treated with 25 uM of BMS-562086 after 3 hrs by LC-MS/MS analysis; assay type: ADME, cell-based, Canis lupus familiaris, Hepatocyte
Procedure, shortened: as §2

[34] = Drug metabolism in human cryopreserved hepatocytes assessed as BMS-572273 metabolite level at 25 uM after 3 hrs by LC-MS/MS analysis; assay type: ADME, cell-based, Hepatocyte
Procedure, shortened: as §1

Measured: Drug metabolism

COc1ccc(-c2c(C)nn3c(N)nc(C)nc23)c(C)n1
metabolite_detected: all assays above

COc1ccc(-c2c(C)nn3c(O)nc(C)nc23)c(C)n1
metabolite_detected: all assays above

CC[C@@H](C)Nc1nc(C)nc2c(-c3ccc(O)nc3C)c(C)nn12
metabolite_detected: all assays above
